ChEMBL document CHEMBL1955737, “Diarylpyrimidine-dihydrobenzyloxopyrimidine hybrids: new, wide-spectrum anti-HIV-1 agents active at (sub)-nanomolar level” (J Med Chem, 2011)

Assays:
[1] = system: Human immunodeficiency virus 1; assay: Ratio of ID50 for HIV 1 reverse transcriptase Y188L mutant to ID50 for wild type HIV 1 NL4-3 reverse transcriptase
In short: (§1)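 Recombinant HIV-1 RT (wild type or K103N, L100I, Y181I or Y188L), purified to >95%, at 2-4 nM. RNA-dependent DNA polymerase assay with 0.5 μg poly(rA)/oligo(dT) 10:1 (0.3 μM 3'-OH ends) and 10 μM [3H]dTTP in 8% final DMSO. Initial velocities were taken from aliquots sampled every 2 min. […] The ratio is mutant ID50 over wild-type ID50. Means of at least three experiments.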

[2] = system: Human immunodeficiency virus type 1 reverse transcriptase (Human immunodeficiency virus 1), Q72547 [Y181I]
[3] = Selectivity index, ratio of CC50 for human MT4 cells to EC50 for HIV 1 NL4-3; assay type: toxicity, cell-based; details: read-out: Ratio CC50/EC50
In short: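 CC50 from mock-infected MT-4 cells and EC50 against HIV-1 NL4-3 in infected MT-4 cells, both by day-5 MTT viability read-out; index computed as CC50/EC50(NL4-3); means of at least two experiments.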

[4] = system: Human immunodeficiency virus 1; assay: Ratio of ID50 for HIV 1 reverse transcriptase K103N mutant to ID50 for wild type HIV 1 NL4-3 reverse transcriptase; in short: as §1
[5] = system: Human immunodeficiency virus 1; assay: Resistance ratio of EC50 for HIV 1 harboring reverse transcriptase K103N mutant infected in human MT4 cells to EC50 for wild type HIV 1 NL4-3 infected in human MT4 cells; assay type: functional
In short: (§2)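 Fold change is the EC50 against the mutant strain (K103N, Y181C, Y188L or IRLL98) divided by the EC50 against wild-type NL4-3. Both EC50s come from MT-4 cells infected in the presence of a range of drug concentrations, with MTT viability read at day 5. Values are means of at least two experiments.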

[6] = system: Human immunodeficiency virus 1; assay: Antiviral activity against wild type HIV 1 NL4-3 infected in human MT4 cells assessed as inhibition of virus-induced cytopathic effect after 5 days by MTT assay; assay type: functional, organism-based; details: Human immunodeficiency virus 1, NL4-3, MT4, 120 h
[7] = system: Human immunodeficiency virus 1; assay: Antiviral activity against HIV 1 harboring reverse transcriptase K103N mutant infected in human MT4 cells assessed as inhibition of virus-induced cytopathic effect after 5 days by MTT assay; assay type: functional, organism-based; details: Human immunodeficiency virus 1, MT4, 120 h
[8] = Cytotoxicity against human MT4 cells assessed as cell viability by MTT assay; assay type: cell-based
[9] = system: Human immunodeficiency virus 1; assay: Ratio of ID50 for HIV 1 reverse transcriptase Y181I mutant to ID50 for wild type HIV 1 NL4-3 reverse transcriptase; in short: as §1
[10] = system: Human immunodeficiency virus 1; assay: Ratio of efavirenz EC50 to compound EC50 for wild type HIV 1 NL4-3 infected in human MT4 cells; assay type: functional
[11] = system: Human immunodeficiency virus type 1 reverse transcriptase (Human immunodeficiency virus 1), Q72547 [K103N]
[12] = Ratio of TMC120 CC50 to compound CC50 for human MT4 cells; assay type: ADME, cell-based
[13] = system: Human immunodeficiency virus 1; assay: Antiviral activity against HIV 1 harboring reverse transcriptase Y188L mutant infected in human MT4 cells assessed as inhibition of virus-induced cytopathic effect after 5 days by MTT assay; assay type: functional, organism-based; details: Human immunodeficiency virus 1, MT4, 120 h
[14] = system: Human immunodeficiency virus 1; assay: Antiviral activity against HIV 1 harboring reverse transcriptase Y181C mutant infected in human MT4 cells assessed as inhibition of virus-induced cytopathic effect after 5 days by MTT assay; assay type: functional, organism-based; details: Human immunodeficiency virus 1, MT4, 120 h
In short: (§3)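 MT-4 cells (NIH AIDS Reagent Program) infected with the mutant HIV-1 strain in the presence of a range of drug concentrations. Mutant strains were from the MRC Centralised Facility for AIDS Reagents; IRLL98 carries K101Q, Y181C and G190A. Viable cells were counted by MTT colorimetry at day 5 post-infection. […] Values are means of at least two experiments.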

[15] = system: Human immunodeficiency virus 1; assay: Ratio of ID50 for HIV 1 reverse transcriptase L100I mutant to ID50 for wild type HIV 1 NL4-3 reverse transcriptase; in short: as §1
[16] = system: Human immunodeficiency virus type 1 reverse transcriptase (Human immunodeficiency virus 1), Q72547 [L100I]
[17] = target: Human immunodeficiency virus type 1 reverse transcriptase (Human immunodeficiency virus 1) (UniProt Q72547)
[18] = system: MT4; assay: Ratio of MC1220 CC50 to compound CC50 for human MT4 cells; assay type: ADME, cell-based
[19] = system: Human immunodeficiency virus 1; assay: Resistance ratio of EC50 for HIV 1 harboring reverse transcriptase Y188L mutant infected in human MT4 cells to EC50 for wild type HIV 1 NL4-3 infected in human MT4 cells; assay type: functional; in short: as §2
[20] = system: Human immunodeficiency virus 1; assay: Resistance ratio of EC50 for HIV 1 harboring reverse transcriptase Y181C mutant infected in human MT4 cells to EC50 for wild type HIV 1 NL4-3 infected in human MT4 cells; assay type: functional; in short: as §2
[21] = system: Human immunodeficiency virus 1; assay: Resistance ratio of EC50 for multidrug-resistant HIV 1 IRLL98 harboring reverse transcriptase K101Q/Y181C/G190a mutant to EC50 for wild type HIV 1 NL4-3 infected in human MT4 cells; assay type: functional; in short: as §2
[22] = system: Human immunodeficiency virus 1; assay: Antiviral activity against multidrug-resistant HIV 1 IRLL98 harboring reverse transcriptase K101Q/Y181C/G190a mutant infected in human MT4 cells assessed as virus-induced cytopathic effect after 5 days by MTT assay; assay type: functional, organism-based; details: Human immunodeficiency virus 1, IRLL98, MT4, 120 h; in short: as §3
[23] = system: Human immunodeficiency virus type 1 reverse transcriptase (Human immunodeficiency virus 1), Q72547 [K103N]; assay: Ratio of MC1220 ID50 to compound ID50 for HIV 1 reverse transcriptase K103N mutant

Row | SMILES | Ratio [1] | ID50 [2] [nM] | selectivity ratio [3] | Ratio [4] | Ratio EC50 [5] | EC50 [6] [nM] | EC50 [7] [nM] | CC50 [8] [nM] | Ratio [9] | Ratio EC50 [10] | ID50 [11] [nM] | selectivity ratio [12] | EC50 [13] [nM] | EC50 [14] [nM] | Ratio [15] | ID50 [16] [nM] | ID50 [17] [nM] | Ratio EC50 [19] | Ratio EC50 [20] | EC50 [22] [nM] | other results
1 | CC(c1cc(N)nc(Nc2ccc(C#N)cc2)n1)c1c(F)cccc1F (stereo unspecified) | 147 | 11100 | 154000 | 10 | 27 | 0.3 | 8.2 | 46100 | 1010 | >10 | 109 | > 10 | 66.6 | 44.7 | 69 | 765 | 11 | 222 | 149 | – | Ratio [18]: 2.5
2 | Cc1c(Cl)nc(Nc2ccc(C#N)cc2)nc1C(C)c1c(F)cccc1F (stereo unspecified) | 2.6 | 3400 | > 5650 | 8.1 | 1 | 2.3 | 2.3 | > 13000 | 386 | – | 71 | – | 60 | 44 | 17 | 150 | 8.8 | 30 | 22 | 7.8 | Ratio EC50 [21]: 3
3 | Cc1c(N)nc(Nc2ccc(C#N)cc2)nc1Cc1c(F)cccc1F | 315 | 22100 | 230000 | 8 | 41 | 0.2 | 8.2 | 45900 | 2010 | >10 | 90 | > 10 | 151 | 70.3 | 55 | 603 | 11 | 756 | 352 | – | Ratio [18]: 2.5
4 | Cc1ccnc2c1NC(=O)c1cccnc1N2C1CC1 [NEVIRAPINE] | – | 35000 | – | – | – | – | 6120 | 7510 | – | – | – | – | > 7510 | > 7510 | – | – | – | – | – | > 18800 | –
5 | Cc1c(C(C)c2c(F)cccc2F)nc(N(C)C)[nH]c1=O (stereo unspecified) | 5 | 4000 | – | 5 | – | – | – | > 17000 | 40 | – | 500 | – | – | – | 10 | 1000 | 100 | – | – | 205 | –
6 | O=C1Nc2ccc(Cl)cc2[C@@](C#CC2CC2)(C(F)(F)F)O1 [EFAVIRENZ] | – | – | – | – | – | 3.17 | 343 | 3170 | – | – | – | – | – | 10.1 | – | – | – | – | – | 634 | –
7 | Cc1c(C(C)c2c(F)cccc2F)nc(Nc2ccc(C#N)cc2)[nH]c1=O (stereo unspecified) | 172 | 1400 | 367 | 312 | 21 | 2.9 | 61.1 | 1060 | 3500 | – | 125 | – | 230 | 45.6 | 2500 | 1000 | 0.4 | 79 | 16 | – | –
8 | Cc1cc(C)c(Nc2ccnc(Nc3ccc(C#N)cc3)n2)c(C)c1 [DAPIVIRINE] | – | > 1000 | – | – | – | 0.03 | 1.2 | 3040 | – | – | 100 | – | – | 1.2 | – | – | 7 | – | – | 0.3 | –
9 | N#Cc1ccc(Nc2nc(N)cc(Cc3c(F)cccc3F)n2)cc1 | 280 | 17300 | 149000 | 15 | 47 | 0.3 | 14.2 | 44600 | 1570 | >10 | 169 | > 10 | 108 | 71.4 | 137 | 1510 | 11 | 361 | 238 | – | Ratio [18]: 2.5
10 | N#Cc1ccc(Nc2nccc(Cc3c(F)cccc3F)n2)cc1 | 306 | 7470 | > 155000 | 83 | 136 | 0.5 | 68.2 | > 77600 | 1250 | – | 500 | – | 225 | 60.2 | 112 | 671 | 6 | 450 | 120 | – | –
11 | Cc1c(N)nc(Nc2ccc(C#N)cc2)nc1C(C)c1c(F)cccc1F (stereo unspecified) | 10 | 1680 | – | 1.6 | – | 0.08 | 34.7 | 40500 | 120 | >10 | 22 | > 10 | 27.4 | 39.9 | 20 | 282 | 14 | – | – | 0.82 | Ratio [23]: 23; Ratio EC50 [21]: 10; Ratio [18]: 2.5
